Test results published in EPA's CvTdb concentration-time database.
Several values for one entry are separate records, joined by “and”; a condition that tells them apart may be missing. Identical values can stand only once.

System: mouse
Assay: concentration in blood after dosing; negative times count back from the end of exposure
Conditions: dosed: tert-amyl methyl ether, inhalation, duration: 6 hr, male, CD-1 (Charles River)
Procedure, shortened: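 Points were largely digitised from plot screenshots with WebPlotDigitizer or otherwise copied from tables, and they remain in the units each source reported. They come from published in vivo toxicokinetic studies and two structured collections. Sampling and analytical methods follow each source and were often not reported.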

CCC(C)(C)O [tertiary amyl alcohol]
Conditions	concentration in blood
0.1295 h, 2500 ppm	209000 ng/mL
0.1808 h, 500 ppm	29600 ng/mL
0.1823 h, 500 ppm	32600 ng/mL
0.1835 h, 500 ppm	34900 ng/mL
0.1993 h, 2500 ppm	170000 ng/mL
0.2 h, 2500 ppm	165000 ng/mL
0.2011 h, 2500 ppm	158000 ng/mL
0.5116 h, 500 ppm	16700 ng/mL
0.5437 h, 500 ppm	19500 ng/mL
0.545 h, 500 ppm	22000 ng/mL
0.5455 h, 500 ppm	23100 ng/mL
0.5766 h, 2500 ppm	194000 ng/mL
0.5768 h, 2500 ppm	193000 ng/mL
0.5776 h, 2500 ppm	187000 ng/mL
0.59 h, 2500 ppm	109000 ng/mL
1.057 h, 500 ppm	3620 ng/mL
1.059 h, 500 ppm	7190 ng/mL
1.061 h, 500 ppm	12200 ng/mL
1.062 h, 500 ppm	12600 ng/mL
1.12 h, 2500 ppm	175000 ng/mL
1.123 h, 2500 ppm	155000 ng/mL and 153000 ng/mL and 151000 ng/mL
1.914 h, 500 ppm	752 ng/mL
1.945 h, 500 ppm	139 ng/mL
2.052 h, 2500 ppm	105000 ng/mL
2.058 h, 2500 ppm	66500 ng/mL and 65300 ng/mL
2.059 h, 2500 ppm	57700 ng/mL
4.101 h, 2500 ppm	3630 ng/mL and 1940 ng/mL
9.951 h, 500 ppm	73.9 ng/mL
10.17 h, 2500 ppm	1840 ng/mL
17.96 h, 500 ppm	8.51 ng/mL
18.11 h, 2500 ppm	2120 ng/mL
126 s, 500 ppm	44300 ng/mL
133 s, 2500 ppm	192000 ng/mL
137 s, 2500 ppm	184000 ng/mL
138 s, 2500 ppm	183000 ng/mL
151 s, 500 ppm	57900 ng/mL
343 s, 500 ppm	42500 ng/mL

during exposure
Conditions	concentration in blood
-6 h, 100 ppm	3.59 ng/mL
-5.999 h, 500 ppm	1220 ng/mL
-5.907 h, 500 ppm	2450 ng/mL
-5.876 h, 500 ppm	2750 ng/mL
-5.873 h, 2500 ppm	2950 ng/mL
-5.818 h, 100 ppm	247 ng/mL and 289 ng/mL
-5.817 h, 100 ppm	326 ng/mL and 401 ng/mL
-5.814 h, 500 ppm	4080 ng/mL
-5.771 h, 100 ppm	487 ng/mL
-5.747 h, 2500 ppm	7170 ng/mL
-5.725 h, 100 ppm	600 ng/mL
-5.72 h, 500 ppm	7750 ng/mL
-5.659 h, 100 ppm	386 ng/mL and 450 ng/mL
-5.567 h, 500 ppm	6220 ng/mL
-5.507 h, 500 ppm	5100 ng/mL
-5.476 h, 100 ppm	694 ng/mL
-5.474 h, 500 ppm	9590 ng/mL
-5.464 h, 2500 ppm	25700 ng/mL
-5.433 h, 2500 ppm	29900 ng/mL
-5.244 h, 2500 ppm	40100 ng/mL
-5.135 h, 500 ppm	11400 ng/mL and 11600 ng/mL
-5.134 h, 500 ppm	13700 ng/mL and 14100 ng/mL
-4.958 h, 100 ppm	720 ng/mL
-4.937 h, 100 ppm	510 ng/mL
-4.936 h, 100 ppm	630 ng/mL
-4.934 h, 100 ppm	828 ng/mL
-4.899 h, 2500 ppm	67100 ng/mL
-4.898 h, 2500 ppm	64100 ng/mL and 61600 ng/mL
-4.897 h, 2500 ppm	57400 ng/mL
-4.057 h, 500 ppm	20900 ng/mL
-4.055 h, 500 ppm	23900 ng/mL
-4.054 h, 500 ppm	26200 ng/mL and 27300 ng/mL
-4 s, 500 ppm	33800 ng/mL
-3.898 h, 100 ppm	686 ng/mL
-3.897 h, 100 ppm	870 ng/mL
-3.895 h, 100 ppm	1130 ng/mL
-3.874 h, 100 ppm	926 ng/mL
-3.797 h, 2500 ppm	131000 ng/mL
-3.796 h, 2500 ppm	123000 ng/mL and 121000 ng/mL
-3.791 h, 2500 ppm	94900 ng/mL
-2.118 h, 500 ppm	33200 ng/mL
-2.087 h, 500 ppm	34400 ng/mL and 34600 ng/mL
-2.086 h, 500 ppm	36700 ng/mL
-1.99 h, 2500 ppm	155000 ng/mL
-1.979 h, 100 ppm	1160 ng/mL
-1.978 h, 100 ppm	1210 ng/mL
-1.96 h, 2500 ppm	162000 ng/mL
-1.957 h, 2500 ppm	146000 ng/mL
-1.953 h, 100 ppm	1570 ng/mL
